Results taken from ChEMBL document CHEMBL1944580, “Synthesis of novel sulfonamide-1,2,4-triazoles, 1,3,4-thiadiazoles and 1,3,4-oxadiazoles, as potential antibacterial and antifungal agents. Biological evaluation and conformational analysis studies” (2012).
Values after ≈ are worked out from the molar mass of the structure shown.

Assays:
Staphylococcus aureus [1] = assay: Antibacterial activity against Staphylococcus aureus ATCC 6538 after 24 hrs by micro dilution method; format: functional; conditions: ATCC 6538, 24 h
Summary of the method: (§1)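 Microdilution MIC in 96-well plates. Bacterial suspensions adjusted in sterile saline to 1.0 × 10^5 CFU/ml, giving 1.0 × 10^4 cfu per well in LB broth. Compounds tested at up to 1 mg/ml. Plates incubated 24 h. MIC taken as the lowest concentration with no visible growth under a binocular microscope. OD at 655 nm was also read against a blank and the positive control. Streptomycin and ampicillin were the positive controls.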

Bacillus cereus [2] = assay: Antibacterial activity against Bacillus cereus clinical isolate after 24 hrs by micro dilution method; format: functional; summary of the method: as §1
Micrococcus flavus [3] = assay: Antibacterial activity against Micrococcus flavus ATCC 10240 after 24 hrs by micro dilution method; format: functional; conditions: ATCC 10240, 24 h; summary of the method: as §1
Listeria monocytogenes [4] = assay: Antibacterial activity against Listeria monocytogenes NCTC 7973 after 24 hrs by micro dilution method; format: functional; conditions: NCTC 7973, 24 h; summary of the method: as §1
Pseudomonas aeruginosa [5] = assay: Antibacterial activity against Pseudomonas aeruginosa ATCC 27853 after 24 hrs by micro dilution method; format: functional; conditions: ATCC 27853, 24 h; summary of the method: as §1
Enterobacter cloacae [6] = assay: Antibacterial activity against Enterobacter cloacae human isolate after 24 hrs by micro dilution method; format: functional; summary of the method: as §1
Salmonella typhimurium [7] = assay: Antibacterial activity against Salmonella Typhimurium ATCC 13311 after 24 hrs by micro dilution method; format: functional, Salmonella enterica subsp. enterica serovar Typhimurium; conditions: Salmonella enterica, ATCC 13311, 24 h; summary of the method: as §1
Escherichia coli [8] = assay: Antibacterial activity against Escherichia coli ATCC 35210 after 24 hrs by micro dilution method; format: functional; conditions: ATCC 35210, 24 h; summary of the method: as §1
Staphylococcus aureus [9] = assay: Antibacterial activity against Staphylococcus aureus ATCC 6538 treated for 24 hrs followed by sub-cultivated for 72 hrs by micro dilution method; format: functional
Summary of the method: (§2)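 2 µl from each well was serially subcultured into 100 µl fresh broth per well and incubated a further 72 h. MBC is the lowest concentration with no visible growth, taken as 99.5% killing of the original inoculum. Streptomycin and ampicillin were the positive controls.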

Bacillus cereus [10] = assay: Antibacterial activity against Bacillus cereus clinical isolate treated for 24 hrs followed by sub-cultivated for 72 hrs by micro dilution method; format: functional; summary of the method: as §2
Micrococcus flavus [11] = assay: Antibacterial activity against Micrococcus flavus ATCC 10240 treated for 24 hrs followed by sub-cultivated for 72 hrs by micro dilution method; format: functional; summary of the method: as §2
Listeria monocytogenes [12] = assay: Antibacterial activity against Listeria monocytogenes NCTC 7973 treated for 24 hrs followed by sub-cultivated for 72 hrs by micro dilution method; format: functional; summary of the method: as §2
Pseudomonas aeruginosa [13] = assay: Antibacterial activity against Pseudomonas aeruginosa ATCC 27853 treated for 24 hrs followed by sub-cultivated for 72 hrs by micro dilution method; format: functional; summary of the method: as §2
Enterobacter cloacae [14] = assay: Antibacterial activity against Enterobacter cloacae human isolate treated for 24 hrs followed by sub-cultivated for 72 hrs by micro dilution method; format: functional; summary of the method: as §2
Salmonella typhimurium [15] = assay: Antibacterial activity against Salmonella Typhimurium ATCC 13311 treated for 24 hrs followed by sub-cultivated for 72 hrs by micro dilution method; format: functional, Salmonella enterica subsp. enterica serovar Typhimurium; conditions: Salmonella enterica; summary of the method: as §2
Escherichia coli [16] = assay: Antibacterial activity against Escherichia coli ATCC 35210 treated for 24 hrs followed by sub-cultivated for 72 hrs by micro dilution method; format: functional; summary of the method: as §2
Talaromyces funiculosus [17] = assay: Antifungal activity against Penicillium funiculosum ATCC 36839 after 72 hrs by serial dilution method; format: functional; conditions: ATCC 36839, 72 h
Summary of the method: (§3)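 Modified microdilution MIC. Spores were washed from malt agar cultures with sterile 0.85% saline containing 0.1% Tween 80 and adjusted to about 1.0 × 10^5 per 100 µl well in malt broth. Compounds were dissolved in DMSO (1 mg/ml). Plates incubated 72 h at 28 °C. MIC is the lowest concentration with no visible growth under a binocular microscope. Bifonazole and ketoconazole were the references.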

Penicillium ochrochloron [18] = assay: Antifungal activity against Penicillium ochrochloron ATCC 9112 after 72 hrs by serial dilution method; format: functional; conditions: ATCC 9112, 72 h; summary of the method: as §3
Trichoderma viride [19] = assay: Antifungal activity against Trichoderma viride IAM 5061 after 72 hrs by serial dilution method; format: functional; conditions: IAM 5061, 72 h; summary of the method: as §3
Aspergillus fumigatus [20] = assay: Antifungal activity against Aspergillus fumigatus human isolate after 72 hrs by serial dilution method; format: functional; summary of the method: as §3
Aspergillus niger [21] = assay: Antifungal activity against Aspergillus niger ATCC 6275 after 72 hrs by serial dilution method; format: functional; conditions: ATCC 6275, 72 h; summary of the method: as §3
Aspergillus flavus [22] = assay: Antifungal activity against Aspergillus flavus ATCC 9643 after 72 hrs by serial dilution method; format: functional; conditions: ATCC 9643, 72 h; summary of the method: as §3
Aspergillus versicolor [23] = assay: Antifungal activity against Aspergillus versicolor ATCC 11730 after 72 hrs by serial dilution method; format: functional; conditions: ATCC 11730, 72 h; summary of the method: as §3
Fulvia fulva [24] = assay: Antifungal activity against Fulvia fulva after 72 hrs by serial dilution method; format: functional; summary of the method: as §3
Talaromyces funiculosus [25] = assay: Antifungal activity against Penicillium funiculosum ATCC 36839 treated for 72 hrs followed by sub-cultivated for 5 days by serial dilution method; format: functional
Summary of the method: (§4)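 MFC obtained after the 72 h, 28 °C malt-broth microdilution (spore inoculum about 1.0 × 10^5 per well, compounds from 1 mg/ml DMSO). 2 µl was serially subcultured into 100 µl broth per well and incubated a further 5 days at 28 °C. MFC is the lowest concentration with no visible growth, taken as 99.5% killing of the original inoculum.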

Penicillium ochrochloron [26] = assay: Antifungal activity against Penicillium ochrochloron ATCC 9112 treated for 72 hrs followed by sub-cultivated for 5 days by serial dilution method; format: functional; summary of the method: as §4
Trichoderma viride [27] = assay: Antifungal activity against Trichoderma viride IAM 5061 treated for 72 hrs followed by sub-cultivated for 5 days by serial dilution method; format: functional; summary of the method: as §4
Aspergillus fumigatus [28] = assay: Antifungal activity against Aspergillus fumigatus human isolate treated for 72 hrs followed by sub-cultivated for 5 days by serial dilution method; format: functional; summary of the method: as §4
Aspergillus niger [29] = assay: Antifungal activity against Aspergillus niger ATCC 6275 treated for 72 hrs followed by sub-cultivated for 5 days by serial dilution method; format: functional; summary of the method: as §4
Aspergillus flavus [30] = assay: Antifungal activity against Aspergillus flavus ATCC 9643 treated for 72 hrs followed by sub-cultivated for 5 days by serial dilution method; format: functional; summary of the method: as §4
Aspergillus versicolor [31] = assay: Antifungal activity against Aspergillus versicolor ATCC 11730 treated for 72 hrs followed by sub-cultivated for 5 days by serial dilution method; format: functional; summary of the method: as §4
Fulvia fulva [32] = assay: Antifungal activity against Fulvia fulva treated for 72 hrs followed by sub-cultivated for 5 days by serial dilution method; format: functional; summary of the method: as §4

SMILES	MIC (Staphylococcus aureus [1]) [µM]	MIC (Bacillus cereus [2]) [µM]	MIC (Micrococcus flavus [3]) [µM]	MIC (Listeria monocytogenes [4]) [µM]	MIC (Pseudomonas aeruginosa [5]) [µM]	MIC (Enterobacter cloacae [6]) [µM]	MIC (Salmonella typhimurium [7]) [µM]	MIC (Escherichia coli [8]) [µM]	MBC (Staphylococcus aureus [9]) [µM]	MBC (Bacillus cereus [10]) [µM]	MBC (Micrococcus flavus [11]) [µM]	MBC (Listeria monocytogenes [12]) [µM]	MBC (Pseudomonas aeruginosa [13]) [µM]	MBC (Enterobacter cloacae [14]) [µM]	MBC (Salmonella typhimurium [15]) [µM]	MBC (Escherichia coli [16]) [µM]	MIC (Talaromyces funiculosus [17]) [µM]	MIC (Penicillium ochrochloron [18]) [µM]	MIC (Trichoderma viride [19]) [µM]	MIC (Aspergillus fumigatus [20]) [µM]	also measured
CCn1c(Cc2cc(OC)c(OC)cc2S(=O)(=O)N(C)C)n[nH]c1=S	260 (≈ 100 µg/mL)	520 (≈ 201 µg/mL)	260 (≈ 100 µg/mL)	260 (≈ 100 µg/mL)	260 (≈ 100 µg/mL)	260 (≈ 100 µg/mL)	260 (≈ 100 µg/mL)	260 (≈ 100 µg/mL)	520 (≈ 201 µg/mL)	520 (≈ 201 µg/mL)	520 (≈ 201 µg/mL)	520 (≈ 201 µg/mL)	260 (≈ 100 µg/mL)	520 (≈ 201 µg/mL)	260 (≈ 100 µg/mL)	520 (≈ 201 µg/mL)	130 (≈ 50.2 µg/mL)	130 (≈ 50.2 µg/mL)	70 (≈ 27.1 µg/mL)	130 (≈ 50.2 µg/mL)	MIC (Aspergillus niger [21]): 70 µM (≈ 27.1 µg/mL); MIC (Aspergillus flavus [22]): 70 µM (≈ 27.1 µg/mL); MIC (Aspergillus versicolor [23]): 130 µM (≈ 50.2 µg/mL); MIC (Fulvia fulva [24]): 70 µM (≈ 27.1 µg/mL); MFC (Talaromyces funiculosus [25]): 260 µM (≈ 100 µg/mL); MFC (Penicillium ochrochloron [26]): 260 µM (≈ 100 µg/mL); MFC (Trichoderma viride [27]): 130 µM (≈ 50.2 µg/mL); MFC (Aspergillus fumigatus [28]): 260 µM (≈ 100 µg/mL); MFC (Aspergillus niger [29]): 130 µM (≈ 50.2 µg/mL); MFC (Aspergillus flavus [30]): 260 µM (≈ 100 µg/mL); MFC (Aspergillus versicolor [31]): 260 µM (≈ 100 µg/mL); MFC (Fulvia fulva [32]): 70 µM (≈ 27.1 µg/mL)
CNc1nnc(Cc2cc(OC)c(OC)cc2S(=O)(=O)N(C)C)o1	280 (≈ 99.8 µg/mL)	280 (≈ 99.8 µg/mL)	560 (≈ 200 µg/mL)	420 (≈ 150 µg/mL)	420 (≈ 150 µg/mL)	700 (≈ 249 µg/mL)	420 (≈ 150 µg/mL)	280 (≈ 99.8 µg/mL)	280 (≈ 99.8 µg/mL)	280 (≈ 99.8 µg/mL)	840 (≈ 299 µg/mL)	420 (≈ 150 µg/mL)	560 (≈ 200 µg/mL)	840 (≈ 299 µg/mL)	420 (≈ 150 µg/mL)	420 (≈ 150 µg/mL)	140 (≈ 49.9 µg/mL)	140 (≈ 49.9 µg/mL)	30 (≈ 10.7 µg/mL)	140 (≈ 49.9 µg/mL)	MIC (Aspergillus niger [21]): 140 µM (≈ 49.9 µg/mL); MIC (Aspergillus flavus [22]): 140 µM (≈ 49.9 µg/mL); MIC (Aspergillus versicolor [23]): 140 µM (≈ 49.9 µg/mL); MIC (Fulvia fulva [24]): 280 µM (≈ 99.8 µg/mL); MFC (Talaromyces funiculosus [25]): 280 µM (≈ 99.8 µg/mL); MFC (Penicillium ochrochloron [26]): 450 µM (≈ 160 µg/mL); MFC (Trichoderma viride [27]): 140 µM (≈ 49.9 µg/mL); MFC (Aspergillus fumigatus [28]): 280 µM (≈ 99.8 µg/mL); MFC (Aspergillus niger [29]): 450 µM (≈ 160 µg/mL); MFC (Aspergillus flavus [30]): 450 µM (≈ 160 µg/mL); MFC (Aspergillus versicolor [31]): 450 µM (≈ 160 µg/mL); MFC (Fulvia fulva [32]): 450 µM (≈ 160 µg/mL)
